Results reported in ChEMBL document CHEMBL1221207, “Expanding the promiscuity of a natural-product glycosyltransferase by directed evolution” (Nat Chem Biol, 2007).
Residue numbers refer to the chain shown, from its start.

What was measured:
[1] = system: T1, Oleandomycin glycosyltransferase (Streptomyces antibioticus), Q53685 [P67T]; assay: Activity of Streptomyces antibioticus OleD P67T mutant assessed as as rate of glucoside formation measured as nanomoles of product formed per minute per mg of enzyme
T1 sequence (whole entry): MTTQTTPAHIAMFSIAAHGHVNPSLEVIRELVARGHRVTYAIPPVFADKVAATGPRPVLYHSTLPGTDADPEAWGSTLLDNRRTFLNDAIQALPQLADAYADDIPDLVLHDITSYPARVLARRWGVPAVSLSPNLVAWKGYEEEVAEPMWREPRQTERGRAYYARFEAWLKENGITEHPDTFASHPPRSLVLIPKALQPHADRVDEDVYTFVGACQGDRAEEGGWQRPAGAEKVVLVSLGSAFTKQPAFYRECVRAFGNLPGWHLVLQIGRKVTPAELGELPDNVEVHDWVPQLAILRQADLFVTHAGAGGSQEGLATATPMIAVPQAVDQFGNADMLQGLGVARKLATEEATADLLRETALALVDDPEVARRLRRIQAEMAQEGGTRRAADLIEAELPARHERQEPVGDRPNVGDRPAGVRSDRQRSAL

[2] = system: T2, Oleandomycin glycosyltransferase (Streptomyces antibioticus), Q53685 [A242V]; assay: Activity of Streptomyces antibioticus OleD A242V mutant assessed as as rate of glucoside formation measured as nanomoles of product formed per minute per mg of enzyme
T2 sequence (whole entry): T1 sequence (whole entry) with T67P, A242V

[3] = target: T3, Oleandomycin glycosyltransferase (Streptomyces antibioticus) (UniProt Q53685); assay: Activity of Streptomyces antibioticus wild-type OleD assessed as conversion rate of compound to produce glucoside 3 using NDP sugar UDP-6-deoxy-glucose after 3 hrs by HPLC
T3 sequence (whole entry): T1 sequence (whole entry) with T67P
Summary of the method: (§1)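 End-point donor-specificity assay with purified OleD enzyme. Percentage conversion was read after 3 h. Quenched reactions were run by reverse-phase C18 HPLC with a 10–90% CH3CN gradient in 0.1% formic acid/H2O over 20 min at 1 ml min–1, with detection at 254 nm. Products were identified by LC-MS, by comparison to standards where available, and by fluorescence.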

[4] = system: T4, Oleandomycin glycosyltransferase (Streptomyces antibioticus), Q53685 [P67T,S132F,A242V]; assay: Activity of Streptomyces antibioticus OleD P67T/S132F/A242V mutant assessed as conversion rate of compound to produce glucoside 3 using NDP sugar donor UDP-4-deoxy-glucose after 3 hrs by HPLC; summary of the method: as §1
T4 sequence (whole entry): T1 sequence (whole entry) with S132F, A242V

[5] = system: T4, Oleandomycin glycosyltransferase (Streptomyces antibioticus), Q53685 [P67T,S132F,A242V]; assay: Activity of Streptomyces antibioticus OleD P67T/S132F/A242V mutant assessed as conversion rate of compound to produce glucoside 3 using NDP sugar donor UDP-4-amino-glucose after 3 hrs by HPLC; summary of the method: as §1
[6] = system: T4, Oleandomycin glycosyltransferase (Streptomyces antibioticus), Q53685 [P67T,S132F,A242V]; assay: Activity of Streptomyces antibioticus OleD P67T/S132F/A242V mutant assessed as conversion rate of compound to produce glucoside 3 using NDP sugar donor-UDP-3-deoxy-glucose after 3 hrs by HPLC; summary of the method: as §1
[7] = system: T4, Oleandomycin glycosyltransferase (Streptomyces antibioticus), Q53685 [P67T,S132F,A242V]; assay: Activity of Streptomyces antibioticus OleD P67T/S132F/A242V mutant assessed as conversion rate of compound to produce glucoside 3 using NDP sugar donor UDP-3-amino-glucose after 3 hrs by HPLC; summary of the method: as §1
[8] = system: T4, Oleandomycin glycosyltransferase (Streptomyces antibioticus), Q53685 [P67T,S132F,A242V]; assay: Activity of Streptomyces antibioticus OleD P67T/S132F/A242V mutant assessed as conversion rate of compound to produce glucoside 3 using NDP sugar […] after 3 hrs by HPLC; summary of the method: as §1
[9] = system: T2, Oleandomycin glycosyltransferase (Streptomyces antibioticus), Q53685 [A242V]; assay: Activity of Streptomyces antibioticus OleD A242V mutant assessed as conversion rate of compound to produce glucoside 3 using NDP sugar donor UDP-6-deoxy-glucose after 3 hrs by HPLC; summary of the method: as §1

Structure (SMILES): Cc1cc(=O)oc2cc(O)ccc12
- Activity [1]: 15.7 nmol/min
- Activity [2]: 5.4 nmol/min
- Activity [3]: 6%
- Activity [4]: 22%
- Activity [5]: 13%
- Activity [6]: 8%
- Activity [7]: 4%
- Activity [8]: 21%
- Activity [9]: 6%
